Reference: ChEMBL document CHEMBL3232705, “Discovery of isoquinolinone indole acetic acids as antagonists of chemoattractant receptor homologous molecule expressed on Th2 cells (CRTH2) for the treatment of allergic inflammatory diseases” (J Med Chem, 2014)
pIC50: −log10 of the molar value. One block for each compound: values may come before it. The source made the active and inactive calls. No cut-off for these calls is given here.

How the values were obtained:
[1] = target: T1, Prostaglandin D2 receptor 2 (Homo sapiens, UniProt Q9Y5Y4); assay: Antagonist activity at human recombinant CRTh2 expressed in CHO-K1 cells by cAMP TR FRET assay; type: functional, cell-based
T1 sequence (Q9Y5Y4 whole entry): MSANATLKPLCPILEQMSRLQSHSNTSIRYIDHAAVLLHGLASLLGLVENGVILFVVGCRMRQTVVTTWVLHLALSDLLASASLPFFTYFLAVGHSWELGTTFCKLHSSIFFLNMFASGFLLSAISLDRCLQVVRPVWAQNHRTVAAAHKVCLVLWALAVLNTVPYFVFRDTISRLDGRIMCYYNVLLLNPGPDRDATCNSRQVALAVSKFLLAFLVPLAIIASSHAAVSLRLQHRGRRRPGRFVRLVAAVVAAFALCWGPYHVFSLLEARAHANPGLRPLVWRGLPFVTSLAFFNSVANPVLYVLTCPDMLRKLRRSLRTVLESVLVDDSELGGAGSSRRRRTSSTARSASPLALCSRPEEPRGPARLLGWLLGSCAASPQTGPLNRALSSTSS

[2] = Metabolic clearance in dog hepatocytes measured per 10^6 cells; type: ADME, cell-based, Canis lupus familiaris, Hepatocyte; settings: read-out: CLH
[3] = Drug excretion in rat bile assessed as drug recovery at 5 mg/kg, iv measured after 24 hrs by LC-MS analysis; type: ADME, organism-based; set-up: dose 5 mg/kg, route intravenous; settings: read-out: Drug recovery
How it was run: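 Bile duct-cannulated rats given a single iv dose of 5 mg/kg; parent drug recovered in bile and urine over 24 h.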

Hepatocyte [4] = assay: In vitro intrinsic biliary clearance in sandwich cultured human hepatocytes measured; type: ADME, cell-based, Bile
How it was run: (§1)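 Sandwich-cultured hepatocytes incubated with substrate at 1–50 μM (rat) or 1–10 μM (human), with and without Ca2+. Biliary excretion taken as the difference in cellular accumulation between the two conditions. Intrinsic biliary clearance calculated as amount excreted into bile divided by substrate concentration over time.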

[5] = Metabolic clearance in monkey hepatocytes measured per 10^6 cells; type: ADME, cell-based, Macaca mulatta, Hepatocyte; settings: rhesus monkey, read-out: CLH
[6] = Oral bioavailability in dog at 10 mg/kg; type: ADME, organism-based, Canis lupus familiaris; settings: in vivo
[7] = Half life in monkey at 2 mg/kg, iv; type: ADME, organism-based, Macaca mulatta; set-up: dose 2 mg/kg, route intravenous; settings: rhesus monkey, in vivo
How it was run: (§2)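 Single intravenous dose of 2 mg/kg and single oral dose of 10 mg/kg, given separately, in rat, dog and monkey. Clearance and half-life taken from the iv arm; Cmax from the oral arm.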

[8] = Metabolic clearance in rat hepatocytes measured per 10^6 cells; type: ADME, cell-based, Hepatocyte; settings: read-out: CLH
[9] = Clearance in dog at 2 mg/kg, iv; type: ADME, organism-based, Canis lupus familiaris; set-up: dose 2 mg/kg, route intravenous; settings: in vivo; how it was run: as §2
[10] = Clearance in monkey at 2 mg/kg, iv; type: ADME, organism-based, Macaca mulatta; set-up: dose 2 mg/kg, route intravenous; settings: rhesus monkey, in vivo; how it was run: as §2
[11] = Volume of distribution at steady state in monkey at 2 mg/kg, iv; type: ADME, organism-based, Macaca mulatta; set-up: dose 2 mg/kg, route intravenous; settings: rhesus monkey, in vivo, read-out: Vdss
[12] = Half life in dog at 2 mg/kg, iv; type: ADME, organism-based, Canis lupus familiaris; set-up: dose 2 mg/kg, route intravenous; settings: in vivo; how it was run: as §2
[13] = Drug excretion in dog feces assessed as drug recovery at 5 mg/kg, iv measured after 24 hrs by LC-MS analysis; type: ADME, organism-based, Canis lupus familiaris; set-up: dose 5 mg/kg, route intravenous; settings: faeces, read-out: Drug recovery
How it was run: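 Dogs given a single intravenous dose of 5 mg/kg; unchanged parent drug measured in the feces.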

Hepatocyte [14] = assay: In vitro intrinsic biliary clearance in sandwich cultured rat hepatocytes measured; type: ADME, cell-based, Bile; how it was run: as §1
[15] = Oral bioavailability in monkey at 10 mg/kg; type: ADME, organism-based, Macaca mulatta; settings: rhesus monkey, in vivo
[16] = Plasma clearance in rat at 5 mg/kg, iv measured after 24 hrs by LC-MS analysis; type: ADME, organism-based; set-up: dose 5 mg/kg, route intravenous
How it was run: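 Bile duct-cannulated rats received a single iv dose of 5 mg/kg. Average plasma clearance was determined, and parent drug was quantified in bile and urine collected over 24 h.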

Rattus norvegicus [17] = assay: In vivo intrinsic biliary clearance in rat; type: ADME, organism-based, Bile
[18] = Cmax in dog at 10 mg/kg, po; type: ADME, organism-based, Canis lupus familiaris; set-up: dose 10 mg/kg, route oral; settings: in vivo; how it was run: as §2
[19] = Volume of distribution at steady state in dog at 2 mg/kg, iv; type: ADME, organism-based, Canis lupus familiaris; set-up: dose 2 mg/kg, route intravenous; settings: in vivo, read-out: Vdss
[20] = Cmax in monkey at 10 mg/kg, po; type: ADME, organism-based, Macaca mulatta; set-up: dose 10 mg/kg, route oral; settings: rhesus monkey, in vivo; how it was run: as §2
[21] = Oral bioavailability in rat at 10 mg/kg; type: ADME, organism-based; settings: in vivo
[22] = Clearance in rat at 2 mg/kg, iv and 10 mg/kg, po; type: ADME, organism-based; settings: in vivo
Mus musculus [23] = assay: Antiallergic activity in house dust mite-induced allergic airway disease BALB/c mouse model assessed as reduction in airway inflammation at 1 mg/kg, ip qd after 17 days; type: functional, organism-based; set-up: dose 1 mg/kg
Rattus norvegicus [24] = species: Rattus norvegicus; assay: Clearance in rat; settings: in vivo
Rattus norvegicus [25] = assay: Oral bioavailability in rat; settings: in vivo
Mus musculus [26] = assay: Antiallergic inflammatory activity in oxazolone induced contact hypersensitivity mouse model assessed as reduction ear swelling at 3 mg/kg, po prior to oxazolone and 7 hrs post challenge measured after 24 hrs; type: functional
How it was run: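 Mice sensitized on the shaved abdomen with 2% oxazolone in ethanol one week before challenge. Dosed orally 1 h before the left ear was challenged with 10 μL of 2% oxazolone (ethanol on the right ear as control), then redosed 7 h after challenge. Ear thickness measured by micrometer; swelling taken as 24 h post-challenge minus pre-challenge thickness. Unpaired t test.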

pIC50 [1]: 8.10
SMILES: Cc1c(Cc2ccc(=O)n(Cc3cccc(F)c3)n2)c2cc(F)ccc2n1CC(=O)O

pIC50 [1]: 8.70
SMILES: Cc1c(Cc2ccc(=O)n(Cc3cc(F)ccc3F)n2)c2cc(F)ccc2n1CC(=O)O

pIC50 [1]: 7.68
SMILES: Cc1c(-c2ccc(=O)n(Cc3c(F)cccc3F)c2)c2ccccc2n1CC(=O)O

pIC50 [1]: 7.96
SMILES: Cc1c(Cc2ccc(=O)n(CCCC(F)(F)F)n2)c2cc(F)ccc2n1CC(=O)O

pIC50 [1]: 7.08
SMILES: Cc1c(-c2ccc(=O)n(CC(F)(F)F)c2)c2cc(F)ccc2n1CC(=O)O

pIC50 [1]: 8.22
SMILES: Cc1c(-c2ccc(=O)n(Cc3c(F)cccc3F)c2)c2cc(F)ccc2n1CC(=O)O

hepatocyte CLint [2]: < 5 µL/min/1e6 cells
dose excreted at 24 h [3]: 27%
CLH (Hepatocyte [4]): < 1 µL/min/µg
hepatocyte CLint [5]: < 5 µL/min/1e6 cells
bioavailability [6]: 8%
half-life [7]: 2.3 h
hepatocyte CLint [8]: < 5 µL/min/1e6 cells
clearance [9]: 20 mL/min/kg
clearance [10]: 21 mL/min/kg
Vd [11]: 0.4 L/kg
half-life [12]: 2.3 h
dose excreted at 24 h [13]: > 90%
CLH (Hepatocyte [14]): < 2.6 µL/min/µg
bioavailability [15]: 12%
clearance [16]: 14 mL/min/kg
CL (Rattus norvegicus [17]): 3.8 mL/min/kg
Cmax [18]: 716 ng/mL
Vd [19]: 0.4 L/kg
Cmax [20]: 246 ng/mL
SMILES: Cc1c(Cc2ccc(=O)n(Cc3ccc(F)cc3F)n2)c2cc(F)ccc2n1CC(=O)O

pIC50 [1]: 6.16
SMILES: Cc1c(-c2ccc(OCCCC(F)(F)F)nc2)c2cc(F)ccc2n1CC(=O)O

pIC50 [1]: 6.82
SMILES: Cc1c(Cc2ccc(=O)n(CCCC(F)(F)F)c2)c2cc(F)ccc2n1CC(=O)O

pIC50 [1]: 6.25
SMILES: Cc1c(-c2ccc(=O)n(C(C)C)c2)c2ccccc2n1CC(=O)O

pIC50 [1]: 7.28
bioavailability [21]: 20%
clearance [22]: 7 mL/min/kg
SMILES: Cc1c(Cc2ccc(=O)n(CC(F)(F)F)c2)c2cc(F)ccc2n1CC(=O)O

SMILES: C[C@@H]1C[C@H]2[C@@H]3CCC4=CC(=O)C=C[C@]4(C)[C@@]3(F)[C@@H](O)C[C@]2(C)[C@@]1(O)C(=O)CO
inhibition (Mus musculus [23]): Active

clearance (Rattus norvegicus [24]): 20 mL/min/kg
bioavailability (Rattus norvegicus [25]): 35%
SMILES: Cc1c(-c2cn(CC(F)(F)F)c(=O)c3ccccc23)c2cc(F)ccc2n1CC(=O)O
inhibition in vivo at 3 mg/kg (Mus musculus [26]): 32.8%

pIC50 [1]: 7.77
SMILES: Cc1c(-c2ccc(=O)n(Cc3ccc(F)cc3F)c2)c2cc(F)ccc2n1CC(=O)O

pIC50 [1]: 6.83
SMILES: Cc1c(-c2ccc(=O)n(CC(F)(F)F)c2)c2cc(Cl)ccc2n1CC(=O)O

pIC50 [1]: 7.85
SMILES: Cc1c(-c2cn(Cc3ccccc3)c(=O)c3ccccc23)c2cc(F)ccc2n1CC(=O)O

pIC50 [1]: 6.72
SMILES: Cc1c(-c2cn(Cc3ccccc3)c(=O)c3c2CCCC3)c2cc(F)ccc2n1CC(=O)O

pIC50 [1]: 6.00
SMILES: Cc1c(-c2cn(CC(F)(F)F)c(=O)c3c2CCCC3)c2cc(F)ccc2n1CC(=O)O

pIC50 [1]: 8.40
bioavailability [21]: 4%
clearance [22]: 32 mL/min/kg
SMILES: Cc1c(Cc2ccc(=O)n(Cc3ccc(F)cc3F)c2)c2cc(F)ccc2n1CC(=O)O

pIC50 [1]: 7.15
SMILES: Cc1c(-c2ccc(=O)n(C(C)C)c2)c2cc(F)ccc2n1CC(=O)O

pIC50 [1]: 6.71
SMILES: Cc1c(-c2ccc(=O)n(C(C)C)c2)c2cc(Cl)ccc2n1CC(=O)O

pIC50 [1]: 5.70
SMILES: COc1ccc2c(c1)c(-c1ccc(=O)n(CC(F)(F)F)c1)c(C)n2CC(=O)O

pIC50 [1]: 9.00
clearance (Rattus norvegicus [24]): 35 mL/min/kg
bioavailability (Rattus norvegicus [25]): < 5%
SMILES: Cc1c(-c2cn(CCCC(F)(F)F)c(=O)c3ccccc23)c2cc(F)ccc2n1CC(=O)O
inhibition in vivo at 3 mg/kg (Mus musculus [26]): 30.4%

pIC50 [1]: 8.22
SMILES: Cc1c(Cc2ccc(=O)n(Cc3ccc(F)cc3)n2)c2cc(F)ccc2n1CC(=O)O

pIC50 [1]: 9.10
SMILES: Cc1c(-c2ccc(=O)n(Cc3cccc(F)c3F)c2)c2cc(F)ccc2n1CC(=O)O

pIC50 [1]: 7.80
SMILES: Cc1c(-c2ccc(=O)n(CCCC(F)(F)F)c2)c2cc(F)ccc2n1CC(=O)O

SMILES: Cc1c(-c2cn(CC(C)(C)C)c(=O)c3ccccc23)c2cc(F)ccc2n1CC(=O)O
inhibition in vivo at 3 mg/kg (Mus musculus [26]): 47.4%

pIC50 [1]: 7.74
SMILES: Cc1c(Cc2ccc(=O)n(CC(F)(F)F)n2)c2cc(F)ccc2n1CC(=O)O

pIC50 [1]: 5.95
SMILES: Cc1ccc2c(c1)c(-c1ccc(=O)n(CC(F)(F)F)c1)c(C)n2CC(=O)O

bioavailability [21]: < 10%
clearance [22]: 15 mL/min/kg
SMILES: Cc1c(-c2ccc(=O)n(Cc3ccccc3)c2)c2cc(F)ccc2n1CC(=O)O
